Activity calls are given as the source filed them. No cut-off for these calls is given here.
Columns and labels:
[1] = Toxicity in BALB/c nude mouse xenografted with human MDA-MB-231 cells assessed as liver tissue damage at 25 to 50 mg/kg, ip administered every 3 days for 4 weeks; type: organism-based; conditions: in vivo, 672 h, dose 25-50 mg/kg
How it was run: (§1)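 Xenograft-bearing nude mice (MDA-MB-231, s.c. right flank, treated from about 100 mm³) received 25 or 50 mg/kg i.p. every three days for four weeks. At the end mice were euthanized, and visceral organs were fixed in 4% paraformaldehyde for histopathology.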

[2] = system: MDA-MB-231; experiment: Antitumor activity against human MDA-MB-231 cells xenografted in BALB/c nude mouse assessed as reduction in tumor weight at 25 to 50 mg/kg, ip administered every 3 days for 4 weeks; type: functional, organism-based; conditions: dose 25-50 mg/kg
How it was run: (§2)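 Nude mice given 3×10^6 MDA-MB-231 cells in 200 µL PBS, injected subcutaneously into the right flank. Once tumors reached about 100 mm³, mice were randomized into four groups. Dosing was 25 or 50 mg/kg i.p. every three days for four weeks. Tumor volume, tumor weight and body weight were followed. n = 6, mean ± SD.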

[3] = system: MDA-MB-231; experiment: Potency index, ratio of WA IC50 to compound IC50 for antiproliferative activity against human MDA-MB-231 cells after 24 hrs by MTT assay; type: functional
How it was run: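 Ratio calculated from MTT IC50 values in MDA-MB-231 cells. Cells seeded at 5×10^3/well for 24 h, then treated 24 h at 0.078-10 µM with 0.1% DMSO as vehicle. Absorbance read at 570 nm after 4 h MTT and DMSO solubilization. Triplicate wells, at least three repeats.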

[4] = system: MDA-MB-231; experiment: Induction of apoptosis in human MDA-MB-231 cells assessed as increase in cleaved caspase-9 expression after 12 hrs by Western blotting analysis; type: functional, cell-based; conditions: dose 160-640 nM
How it was run: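 MDA-MB-231 cells exposed to graded concentrations or 0.1% DMSO; the methods state 24 h, the legend 12 h. Lysed in RIPA, 80 µg protein per lane on SDS-PAGE and transferred to PVDF. Probed overnight at 4°C for caspase-3, cleaved caspase-3, caspase-9 and cleaved caspase-9, with GAPDH as loading control. HRP secondaries, ECL detection, densitometry. n = 4.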

[5] = system: MDA-MB-231; experiment: Antiproliferative activity against human MDA-MB-231 cells after 24 hrs by MTT assay; type: functional, cell-based
[6] = Toxicity in BALB/c nude mouse xenografted with human MDA-MB-231 cells assessed as lung tissue damage at 25 to 50 mg/kg, ip administered every 3 days for 4 weeks; type: organism-based; conditions: in vivo, 672 h, dose 25-50 mg/kg; how it was run: as §1
[7] = system: MDA-MB-231; experiment: Induction of apoptosis in human MDA-MB-231 cells assessed as early apoptotic cells at 320 nM incubated for 12 hrs by annexin V-FITC/PI based flow cytometric analysis (reference value: 1.2%); type: functional
How it was run: (§3)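 Cells exposed to compound or 0.1% DMSO for 12 h at 37°C, then resuspended in PBS at 1×10^5 cells/mL. Stained with annexin V-FITC and PI for 20 min at room temperature in the dark, then analysed by flow cytometry. Quadrant percentages reported: lower right early apoptotic, upper right late apoptotic. n = 4, mean ± SD.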

[8] = target: T1, Glutaminase kidney isoform, mitochondrial (Homo sapiens) (UniProt O94925); experiment: Inhibition of GLS1 in human MDA-MB-231 cells assessed as reduction in glutamate production incubated for 12 hrs by Amplex red glutamic acid assay; type: cell-based; conditions: dose 40-640 nM
T1 sequence (whole entry): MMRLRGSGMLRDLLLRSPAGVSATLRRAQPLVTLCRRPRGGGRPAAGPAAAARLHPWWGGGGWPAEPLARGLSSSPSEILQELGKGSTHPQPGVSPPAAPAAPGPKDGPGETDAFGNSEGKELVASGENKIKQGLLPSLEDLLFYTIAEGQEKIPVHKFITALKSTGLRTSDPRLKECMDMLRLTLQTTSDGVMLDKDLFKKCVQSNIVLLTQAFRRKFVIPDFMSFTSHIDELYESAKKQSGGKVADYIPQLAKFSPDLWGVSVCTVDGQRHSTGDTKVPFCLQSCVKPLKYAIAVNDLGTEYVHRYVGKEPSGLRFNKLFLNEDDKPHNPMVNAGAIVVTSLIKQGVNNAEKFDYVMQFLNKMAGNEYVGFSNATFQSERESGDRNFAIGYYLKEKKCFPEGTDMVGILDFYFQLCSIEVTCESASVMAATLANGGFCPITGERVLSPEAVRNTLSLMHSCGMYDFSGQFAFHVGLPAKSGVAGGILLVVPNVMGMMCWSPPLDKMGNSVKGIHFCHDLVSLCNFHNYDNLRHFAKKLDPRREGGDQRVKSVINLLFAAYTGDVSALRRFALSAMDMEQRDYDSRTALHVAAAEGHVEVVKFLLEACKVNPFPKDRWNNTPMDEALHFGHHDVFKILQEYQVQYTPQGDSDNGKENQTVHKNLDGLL
How it was run: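 MDA-MB-231 cells pre-cultured 24 h at 37°C, then given compound or 0.1% DMSO for a further 12 h. Cells washed in PBS and lysed in RIPA at 4°C. Glutamate in the lysate measured with an Amplex Red glutamic acid kit per the manufacturer's protocol.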

[9] = system: MDA-MB-231; experiment: Induction of apoptosis in human MDA-MB-231 cells assessed as early apoptotic cells at 160 nM incubated for 12 hrs by annexin V-FITC/PI based flow cytometric analysis (reference value: 1.2%); type: functional; how it was run: as §3
[10] = system: MDA-MB-231; experiment: Induction of apoptosis in human MDA-MB-231 cells assessed as late apoptotic cells at 640 nM incubated for 12 hrs by annexin V-FITC/PI based flow cytometric analysis (reference value: 0.7%); type: functional; how it was run: as §3
[11] = system: MDA-MB-231; experiment: Induction of apoptosis in human MDA-MB-231 cells assessed as necrotic cells at 160 nM incubated for 12 hrs by annexin V-FITC/PI based flow cytometric analysis (reference value: 0.1%); type: functional; how it was run: as §3
[12] = target: T1, Glutaminase kidney isoform, mitochondrial (Homo sapiens); experiment: Inhibition of human GLS1 at 10 uM relative to control
How it was run: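 Human GLS1 hydrolase activity measured with a commercial GLS1 inhibitor screening kit, following the manufacturer's protocol. Single-point screening was run at 10 μM.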

[13] = system: MDA-MB-231; experiment: Antitumor activity against human MDA-MB-231 cells xenografted in BALB/c nude mouse assessed as reduction in tumor volume at 25 to 50 mg/kg, ip administered every 3 days for 4 weeks; type: functional, organism-based; conditions: dose 25-50 mg/kg; how it was run: as §2
[14] = Toxicity in BALB/c nude mouse xenografted with human MDA-MB-231 cells assessed as heart tissue damage at 25 to 50 mg/kg, ip administered every 3 days for 4 weeks; type: organism-based; conditions: in vivo, 672 h, dose 25-50 mg/kg; how it was run: as §1

IC50 ([5]; MDA-MB-231, 24 h): 320 nM
inhibition [8]: Dose-Dependent Effect
inhibition [12]: 87.2%
Compound: CC(=O)O[C@H]1C=C([C@H](C)[C@H]2CC(C)=C(C)C(=O)O2)[C@@]2(C)CC[C@H]3[C@@H](C[C@H]4O[C@]45[C@@H](OC(=O)CCCC(=O)Nc4ccc(N6CCOCC6)c(F)c4)C=CC(=O)[C@]35C)[C@@]12O
Activity [1]: Non-Toxic
Activity [2]: Active
Ratio IC50 [3]: 20
Activity [4]: Dose-Dependent Effect
Activity [5]: Dose-Dependent Effect
Activity [6]: Non-Toxic
Activity [7]: 16.7%
Activity [9]: 2.6%
Activity [10]: 11.7%
Activity [11]: 0.2%
Activity [13]: Active
Activity [14]: Non-Toxic

Reference: ChEMBL document CHEMBL4811218, “Discovery and optimization of withangulatin A derivatives as novel glutaminase 1 inhibitors for the treatment of triple-negative breast cancer” (Eur J Med Chem, 2021)
